Results published in ChEMBL document CHEMBL3526007, “The inactivation of human CYP2E1 by phenethyl isothiocyanate, a naturally occurring chemopreventive agent, and its oxidative bioactivation” (Drug Metab Dispos, 2013).

Key:
Assay type in all cases: ADME; call rule not given here
Liver microsome = test: Drug level in human liver microsomes treated with 50 uM phenethylisothiocyanate after 30 mins by ESI LC-MS/MS method; details: 0.5 h
Summary of the method: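 Human liver microsomes (0.5 mg protein/ml) in 50 mM potassium phosphate pH 7.4, preincubated 5 min with 2 mM GSH. PEITC added to a final 50 µM with NADPH at a final 1.2 mM, then incubated 30 min at 37°C. Controls lacked NADPH. GSH conjugate recovered by C18 solid-phase extraction and analysed by positive-ion LC-MS/MS.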

Cytochrome P450 2E1 [1] = molecular target: T1, Cytochrome P450 2E1 (Homo sapiens, UniProt P05181); test: Drug level assessed as human CYP2E1-mediated compound formation using 50 uM phenethylisothiocyanate in presence of reductase and NADPH after 30 mins by LC-MS/MS method; details: recombinant enzyme, 0.5 h
T1 sequence (P05181 whole entry): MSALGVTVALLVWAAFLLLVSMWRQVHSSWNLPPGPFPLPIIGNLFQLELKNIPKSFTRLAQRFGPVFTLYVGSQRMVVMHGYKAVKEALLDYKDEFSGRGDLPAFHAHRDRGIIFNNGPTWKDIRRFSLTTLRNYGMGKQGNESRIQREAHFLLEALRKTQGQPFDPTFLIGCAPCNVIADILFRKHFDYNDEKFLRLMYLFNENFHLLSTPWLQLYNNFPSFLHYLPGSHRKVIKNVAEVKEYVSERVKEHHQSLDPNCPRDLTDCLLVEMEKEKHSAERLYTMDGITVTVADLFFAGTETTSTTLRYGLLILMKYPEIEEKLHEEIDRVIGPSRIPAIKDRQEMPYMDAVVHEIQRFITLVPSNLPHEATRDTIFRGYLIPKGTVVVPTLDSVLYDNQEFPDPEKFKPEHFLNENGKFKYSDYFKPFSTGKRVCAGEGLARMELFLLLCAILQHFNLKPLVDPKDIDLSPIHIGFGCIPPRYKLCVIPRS
Summary of the method: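 Recombinant human CYP2E1 (1 µM) with reductase (1 µM) reconstituted in DLPC (100 µg/ml), preincubated with 2 mM GSH. PEITC added to a final 50 µM with NADPH at a final 1.2 mM, then incubated 30 min at 30°C. Controls lacked NADPH. Metabolites and GSH conjugates recovered by C18 solid-phase extraction and analysed by positive-ion ESI LC-MS/MS.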

Cytochrome P450 2E1 [2] = molecular target: T1, Cytochrome P450 2E1; test: Retention time assessed as human CYP2E1-mediated compound formation using 50 uM phenethylisothiocyanate in presence of reductase and NADPH after 30 mins by LC-MS/MS method; details: recombinant enzyme, 0.5 h
Summary of the method: (§1)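 CYP2E1 (1 µM) and reductase (1 µM) reconstituted with lipid (100 µg/ml) and preincubated with 2 mM GSH. PEITC (final 50 µM) and NADPH (final 1.2 mM) then added, 30 min at 30°C; controls ran without NADPH. Products were taken up by C18 solid-phase extraction and analysed by positive-ion ESI LC-MS/MS, one full scan plus two data-dependent scans.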

Cytochrome P450 2E1 [3] = molecular target: T1, Cytochrome P450 2E1; test: Inhibition of human CYP2E1 expressed in Escherichia coli MV1304 assessed as reduction in 7-EFC O-de-ethylation activity at 10 uM after 10 mins in presence of reductase by spectrofluorometry
Summary of the method: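 Reconstituted CYP2E1/reductase (1 µM each, 100 µg/ml DLPC, catalase, 50 mM K phosphate pH 7.4) incubated 10 min at 30°C with PIC at 0- to 100-fold molar excess; PIC in acetonitrile, 1% final. Aliquots diluted into secondary mix (0.1 mM 7-EFC, 0.2 mM NADPH, BSA) for 10 min; 7-HFC read at ex 410/em 510 nm. Three experiments in duplicate.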

Cytochrome P450 2E1 [4] = molecular target: T1, Cytochrome P450 2E1; test: Inactivation of human CYP2E1 expressed in Escherichia coli MV1304 assessed as remaining heme level at 25 uM in presence of 1.2 mM NADPH after dialysis by HPLC method
Summary of the method: (§2)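 CYP2E1 and reductase (1 µM each) reconstituted with DLPC (100 µg/ml) plus catalase in 50 mM K phosphate pH 7.4. Incubated 10 min at 30°C with 25 µM PEITC ± 1.2 mM NADPH; control had neither. Then dialysed overnight at 4°C against phosphate buffer with 20% glycerol and 0.1 mM EDTA. Read-outs: P450 by reduced CO difference spectrum (ε450 91 mM⁻¹cm⁻¹), heme by HPLC, and 7-EFC O-de-ethylation after re-adding lipid (50 µg/ml) ± fresh reductase (1 µM). Two experiments in duplicate.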

Cytochrome P450 2E1 [5] = molecular target: T1, Cytochrome P450 2E1; test: Drug metabolism assessed as human CYP2E1-mediated phenethylamine formation at 50 uM in presence of reductase and NADPH after 30 mins by LC-MS/MS method; details: recombinant enzyme, 0.5 h; summary of the method: as §1
CYP2E1 [6] = molecular target: T2, CYP2E1 (Homo sapiens, UniProt P05181); test: (§3) Inhibition of human CYP2E1 expressed in Escherichia coli MV1304 assessed as reduction in 7-EFC O-de-ethylation activity by spectrofluorometry based double reciprocal plot; details: human, probe 7-EFC (O-de-ethylation)
T2 sequence (P05181 whole entry): as above
Summary of the method: (§4)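 Reconstituted CYP2E1 (1 µM) with reductase (1 µM), 100 µg/ml DLPC and catalase, in 50 mM KPi pH 7.4. PEITC 0–50 µM was added (1% methanol final) and the reaction started with 1.2 mM NADPH at 30°C. Aliquots taken at 0–5 min were assayed for 10 min with 0.1 mM 7-EFC and 0.2 mM NADPH; 7-HFC fluorescence was read. Inactivation rates were analysed by double-reciprocal plot. Six experiments, each in duplicate.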

Cytochrome P450 2E1 [7] = molecular target: T1, Cytochrome P450 2E1; test: as §3; summary of the method: as §4
Cytochrome P450 2E1 [8] = molecular target: T1, Cytochrome P450 2E1; test: Drug metabolism assessed as human CYP2E1-mediated phenethylamine formation at 50 uM in presence of reductase and absence of NADPH after 30 mins by LC-MS/MS method; details: recombinant enzyme, 0.5 h; summary of the method: as §1
CYP2E1 [9] = molecular target: T2, CYP2E1; test: Inactivation of human CYP2E1 expressed in Escherichia coli MV1304 assessed as remaining enzyme activity at 25 uM in presence of 1.2 mM NADPH after dialysis in presence of fresh reductase by 7-EFC O-de-ethylation activity detection based spectrofluorometry; details: probe 7-EFC (O-de-ethylation), read-out: Activity; summary of the method: as §2
Cytochrome P450 2E1 [10] = molecular target: T1, Cytochrome P450 2E1; test: Inhibition of human CYP2E1 expressed in Escherichia coli MV1304 assessed as reduction in 7-EFC O-de-ethylation activity in absence of cytochrome b5 by spectrofluorometry
Summary of the method: (§5)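 Primary mix: 1 µM CYP2E1, 1 µM reductase, 100 µg/ml DLPC and catalase in 50 mM K phosphate pH 7.4, with PEITC 0–50 µM (methanol 1% final). Started with 1.2 mM NADPH at 30°C and sampled at 0–5 min. Aliquots assayed for 10 min with 0.1 mM 7-EFC and 0.2 mM NADPH; fluorescence read at ex 410/em 510 nm. Inactivation kinetics from a double-reciprocal plot. Six experiments in duplicate.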

Cytochrome P450 2E1 [11] = molecular target: T1, Cytochrome P450 2E1; test: Inhibition of human CYP2E1 expressed in Escherichia coli MV1304 assessed as reduction in 7-EFC O-de-ethylation activity by spectrofluorometry; summary of the method: as §5
Cytochrome P450 2E1 [12] = molecular target: T1, Cytochrome P450 2E1; test: Inhibition of human CYP2E1 expressed in Escherichia coli MV1304 assessed as partition ratio for enzyme inactivation
Summary of the method: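 Reconstituted CYP2E1 (1 µM) with reductase (1 µM), 100 µg/ml DLPC and catalase, in 50 mM KPi pH 7.4. Incubated with increasing PEITC plus 1.2 mM NADPH for 10 min at 30°C until inactivation was complete. Residual 7-EFC O-de-ethylation was read by fluorescence (ex 410/em 510 nm). Percent activity remaining was plotted against PEITC:P450 molar ratio. The turnover number (r+1) was taken from the intercept of the regression lines. Mean of three experiments.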

Cytochrome P450 2E1 [13] = molecular target: T1, Cytochrome P450 2E1; test: Inactivation of human CYP2E1 expressed in Escherichia coli MV1304 assessed as remaining P450 level at 25 uM after dialysis by CO difference spectral method; summary of the method: as §2
CYP2E1 [14] = molecular target: T2, CYP2E1; test: Inactivation of human CYP2E1 expressed in Escherichia coli MV1304 assessed as remaining enzyme activity at 25 uM after dialysis by 7-EFC O-de-ethylation activity detection based spectrofluorometry; details: probe 7-EFC (O-de-ethylation), read-out: Activity; summary of the method: as §2
CYP2E1 [15] = molecular target: T2, CYP2E1; test: Inactivation of human CYP2E1 expressed in Escherichia coli MV1304 assessed as remaining enzyme activity at 25 uM in presence of 1.2 mM NADPH after dialysis by 7-EFC O-de-ethylation activity detection based spectrofluorometry; details: probe 7-EFC (O-de-ethylation), read-out: Activity; summary of the method: as §2
Cytochrome P450 2E1 [16] = molecular target: T1, Cytochrome P450 2E1; test: Inhibition of human CYP2E1 expressed in Escherichia coli MV1304 assessed as reduction in 7-EFC O-de-ethylation activity at 50 uM added 1 min before NADPH addition in presence of 1 mM GSH by spectrofluorometry; details: TDE = time-dependent effect
Summary of the method: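 Reconstituted CYP2E1/reductase (1 µM each, DLPC, catalase, pH 7.4 phosphate). Arms: 1.2 mM NADPH alone, with 50 µM PEITC, or with 50 µM PEITC plus 1 mM GSH. PEITC added 1 min before NADPH; incubation at 30°C. Residual 7-EFC O-de-ethylation measured at 0, 2, 4, 6 and 12 min by 7-HFC fluorescence.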

Cytochrome P450 2E1 [17] = molecular target: T1, Cytochrome P450 2E1; test: Covalent binding to human CYP2E1 expressed in Escherichia coli MV1304 assessed as protein-adduct formation at 25 uM after 10 mins by ESI LC-MS/MS method
Summary of the method: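 CYP2E1 (1 µM) reconstituted with lipid only (100 µg/ml), no reductase, incubated 10 min at 30°C; control received methanol. Samples (50 µl) analysed by ESI LC-MS/MS on a C18 reverse-phase column equilibrated with 35% acetonitrile/0.1% TFA. Protein envelopes deconvoluted to give the intact protein mass. Mean of two injections.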

Cytochrome P450 2E1 [18] = molecular target: T1, Cytochrome P450 2E1; test: Inactivation of human CYP2E1 expressed in Escherichia coli MV1304 assessed as remaining P450 level at 25 uM in presence of 1.2 mM NADPH after dialysis by CO difference spectral method; summary of the method: as §2
CYP2E1 [19] = molecular target: T2, CYP2E1; test: Inactivation of human CYP2E1 expressed in Escherichia coli MV1304 assessed as remaining enzyme activity at 25 uM after dialysis in presence of fresh reductase by 7-EFC O-de-ethylation activity detection based spectrofluorometry; details: probe 7-EFC (O-de-ethylation), read-out: Activity; summary of the method: as §2
Cytochrome P450 2E1 [20] = molecular target: T1, Cytochrome P450 2E1; test: Inactivation of human CYP2E1 expressed in Escherichia coli MV1304 assessed as remaining heme level at 25 uM after dialysis by HPLC method; summary of the method: as §2

Structure (SMILES): N[C@@H](CCC(=O)N[C@@H](CSC(=O)NCCc1ccccc1)C(=O)NCC(=O)O)C(=O)O
- Drug metabolism (Liver microsome): metabolite_detected
- Drug metabolism (Cytochrome P450 2E1 [1]): metabolite_detected

Structure (SMILES): N[C@@H](CCC(=O)N[C@@H](CSC(=S)NCCc1ccccc1)C(=O)NCC(=O)O)C(=O)O
- Retention_time (Cytochrome P450 2E1 [2]): 16.7 min
- Drug metabolism (Cytochrome P450 2E1 [1]): metabolite_detected

Structure (SMILES): O=C=NCCc1ccccc1 [PHENETHYL ISOCYANATE]
- inhibition (INH) (Cytochrome P450 2E1 [3]): Not Active

Structure (SMILES): NCCc1ccccc1 [PHENETHYLAMINE]
- Retention_time (Cytochrome P450 2E1 [2]): 12.7 min

Structure (SMILES): S=C=NCCc1ccccc1 [PHENETHYLISOTHIOCYANATE]
- Activity (Cytochrome P450 2E1 [4]): 64%
- Drug metabolism (Cytochrome P450 2E1 [5]): metabolite_detected
- kinact (CYP2E1 [6]): 0.00383 s⁻¹
- Ki (Cytochrome P450 2E1 [7]): 11 µM
- Drug metabolism (Cytochrome P450 2E1 [8]): metabolite_not_detected
- activity at 25 µM (CYP2E1 [9]): 26%
- inhibition (INH) (Cytochrome P450 2E1 [10]): Active
- inhibition (INH) (Cytochrome P450 2E1 [11]): Dose-dependent effect and tde
- Ratio (Cytochrome P450 2E1 [12]): 12
- Activity (Cytochrome P450 2E1 [13]): 93%
- activity at 25 µM (CYP2E1 [14]): 82%
- activity at 25 µM (CYP2E1 [15]): 27%
- inhibition (INH) (Cytochrome P450 2E1 [16]): tde
- Activity (Cytochrome P450 2E1 [17]): Not Active
- Activity (Cytochrome P450 2E1 [18]): 42%
- activity at 25 µM (CYP2E1 [19]): 85%
- Activity (Cytochrome P450 2E1 [20]): 100%
